Source: PubChem
DENV2 CPE rescue = inhibitors of DENV2 cytopathic effect. DENV2-infected cells, cytopathic effect rescue, plate reader. CPE inhibition, % at 9.99 µM. 1.7% of 350,000 active; in the data active means CPE inhibition above about 20%, passing the limit was not always enough; inconclusive means no clear call, values can overlap the other calls; tested in BHK-21 cells;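 further: 0% = median of neutral control wells and 100% = median of positive control wells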
SIRT5 inh = inhibitors of human sirtuin-5 desuccinylase; Q9NXA8; Purified SirT5, succinyl-peptide AMC, trypsin-coupled fluorescence; inhibition, % at 15 µM; 1.1% of 330,000 active; AID 652115; in the data active means inhibition above about 15%; inconclusive means no clear call, values can overlap the other calls
E-selectin induc = E-selectin induction on HUVECs; 0.37% of 260,000 active; HUVEC E-selectin immunofluorescence imaging; normalized: neutral wells 0, TNF-alpha wells 100; activation, % at 7.58 µM;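 active means mean E-selectin-positive cell signal at least 10% of the positive control, reached in at least 60% of replicates, without over 20% cell loss; inconclusive means no rule given, readout overlaps actives, possibly toxicity-flagged; inactive means the rest, including those meeting only one limit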
Target sequence (P16581 whole entry, looked up): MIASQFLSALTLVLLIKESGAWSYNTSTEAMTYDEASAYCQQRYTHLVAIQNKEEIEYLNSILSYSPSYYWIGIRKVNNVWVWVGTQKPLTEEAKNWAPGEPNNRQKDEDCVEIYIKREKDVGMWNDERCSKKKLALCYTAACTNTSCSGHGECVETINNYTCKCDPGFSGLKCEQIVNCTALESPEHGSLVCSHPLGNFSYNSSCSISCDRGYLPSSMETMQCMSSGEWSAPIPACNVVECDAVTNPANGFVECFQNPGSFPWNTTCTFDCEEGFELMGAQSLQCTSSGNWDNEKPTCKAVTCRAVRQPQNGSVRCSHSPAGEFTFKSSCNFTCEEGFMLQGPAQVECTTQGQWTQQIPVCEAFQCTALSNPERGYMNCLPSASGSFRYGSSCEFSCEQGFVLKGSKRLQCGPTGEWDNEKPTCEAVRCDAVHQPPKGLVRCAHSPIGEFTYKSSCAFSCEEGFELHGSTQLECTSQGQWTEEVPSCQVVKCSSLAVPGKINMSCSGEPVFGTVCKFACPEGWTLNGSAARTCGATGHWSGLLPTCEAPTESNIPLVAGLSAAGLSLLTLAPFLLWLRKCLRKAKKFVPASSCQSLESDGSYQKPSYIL
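material = human umbilical vein endothelial cells (HUVEC), E-selectin induction | quantity = 3,000 cells/well | medium = EGM-2 growth medium on 0.1% gelatin-coated wells | technique = immunofluorescence imaging | read-out basis = % PE-positive cells | control set = TNF-alpha positive control, DMSO neutral control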
Starred values were filed as active, the others as inactive; u = inconclusive; x = no result given; ! = not confirmed by another sample. In the library only some 2.9% were active in any assay of this set; here they are far more common.

SMILES | DENV2 CPE rescue | SIRT5 inh | E-selectin induc
Cc1noc(C)c1NC(=O)Nc1ccc2c(c1)C(=O)N([C@H](C)CO)C[C@@H](C)[C@H](CN(C)Cc1ccc(Cl)c(Cl)c1)OCCCC[C@H](C)O2 | 23.3* | 2.6 | -0.1
COCCNC(=O)CCC1CCN(C/C=C/c2ccccc2OC)CC1 | 29.0* | -0.9 | 0.0
CC(=O)NC[C@@H]1[C@@H](c2ccc(-c3ccccc3F)cc2)[C@@H](CO)N1C(C)=O | 20.0* | 0.1 | 0.2
CC(=O)N(C)C[C@H]1[C@@H](c2ccc(-c3cccc(F)c3)cc2)[C@@H](CO)N1C(C)=O | 2.1 | 0.9 | -0.3
C[C@H]1CN([C@@H](C)CO)C(=O)c2cccc(NC(=O)C3CC3)c2O[C@H]1CN(C)C(=O)Nc1ccc(F)cc1 | 8.8 | -2.8 | 1.9
CCCNC(=O)Nc1ccc2c(c1)OC[C@@H](C)N(C)C[C@@H](C)[C@H](OC)CN(C)C2=O | -9.0 | 5.6 | -0.1
COc1ccc(OC)c(NC(=O)CSc2nnc(CNC(=O)c3cc(OC)c(OC)c(OC)c3)o2)c1 | 0.0 | -0.8 | x
CC1CC(=O)N(C)c2cc([N+](=O)[O-])ccc2N1 (configuration not stated) | 3.5 | -1.1 | x
COc1ccc2c3c(n(C)c2c1)[C@@H](CO)N(C(=O)c1cccnc1)CC31CCN(S(=O)(=O)c2ccccc2)CC1 | 39.1* | x | -0.1
COc1ccc(Cc2c(-c3ccco3)nc3c(C)cc(Br)cn23)c(C)c1 | 22.6* | -1.1 | x
COc1ccccc1-c1cn(CC[C@H]2CC[C@H](NC(=O)C3CCC3)[C@H](CO)O2)nn1 | 34.8* | 0.0 | 0.0
CC(C)c1ccc(NC2CCCN(C(=O)c3cccc(N4CCNC4=O)c3)C2)cc1 (configuration not stated) | 29.1* | -10.2 | x
O=C(C1CCC1)N1C[C@@H]2[C@H](c3ccccc31)[C@H](CO)N2C(=O)Cc1ccccn1 | x | 8.7 | 0.0
Cc1ccc(S(=O)(=O)CCC(=O)OCC(=O)c2cc(C)n(C)c2C)cc1 | 5.1 | 0.9 | x
C[C@@H]1CCCCO[C@@H](CN(C)CC2CCCCC2)[C@@H](C)CN([C@H](C)CO)C(=O)c2cc(NS(=O)(=O)c3ccc(Cl)cc3)ccc2O1 | 62.7*! | -0.7 | x
C[C@H](CO)N1C[C@H](C)[C@@H](CN(C)C(=O)Nc2ccccc2)Oc2ccc(NC(=O)CCCCCC(=O)Nc3ccccc3N)cc2C1=O | x | x | 0.0
COc1cccc(NC(=O)N(C)C[C@@H]2Oc3cc(-c4ccccc4F)ccc3S(=O)(=O)N([C@@H](C)CO)C[C@@H]2C)c1 | x | 3.6 | x
O=C(Cc1cccc([N+](=O)[O-])c1)Nc1cccc(C(=O)N2CCCC2)c1 | 1.8 | x | -0.2
CC1=C(C#N)C(=O)NC(=O)/C1=C\c1ccc(-c2cc(C)c(C)cc2[N+](=O)[O-])o1 | 8.4 | 17.0* | x
CN(C)C(=O)c1cccc(-c2ccccc2[C@H]2[C@@H](C#N)N(C(=O)C3CCCCC3)[C@@H]2CO)c1 | 1.7 | -0.7 | 0.1
COc1ccc(CN2CC3(C2)CN(C(=O)CN(C)C)[C@@H](CO)c2[nH]c4cc(OC)ccc4c23)cc1 | -4.7 | -1.6 | -0.7
C[C@@H]1CN([C@H](C)CO)C(=O)Cc2cc(NC(=O)Cn3cnnn3)ccc2O[C@@H]1CN(C)CC1CC1 | 1.6 | 3.3 | -0.1
O=S(=O)(c1ccc(F)cc1)N1CCCCN2[C@H](CO)[C@H](c3ccc(-c4ccccc4F)cc3)[C@@H]2C1 | 5.4 | 20.0* | x
CS(=O)(=O)Nc1ccccc1C(=O)OCC(=O)N1CCC(c2ccccc2)=N1 | -9.8 | -4.4 | x
CC(=O)N1[C@H](C(=O)NCc2ccccc2Cl)[C@@H](CO)[C@@H]2Cn3c(ccc(-c4ccccc4)c3=O)[C@@H]21 | -4.3 | -18.0 | -0.2
SMILES | DENV2 CPE rescue | SIRT5 inh | E-selectin induc
O=C(C[C@H]1C=C[C@H](NC(=O)c2ccccc2)[C@H](CO)O1)NCCc1ccncc1 | 2.6 | 1.8 | 0.1
O=[N+]([O-])c1ccccc1S(=O)(=O)N1CCN(CC2CC=CCC2)CC1 (configuration not stated) | -1.4 | -4.4 | x
Cc1ccc(SCC(=O)NNC(=O)c2cncc(Br)c2)cc1 | 33.6* | x | -0.1
COc1cccc(S(=O)(=O)N(C)C[C@H]2Oc3cc(C#CCC(C)C)ccc3S(=O)(=O)N([C@@H](C)CO)C[C@H]2C)c1 | 44.0* | -4.2 | 0.0
C[C@@H]1CN([C@@H](C)CO)C(=O)Cc2cc(NS(=O)(=O)c3ccccc3)ccc2O[C@@H]1CN(C)C(=O)Nc1ccc(F)cc1 | -3.1 | x | 0.0
COc1ccc(C2CNC(=O)C2)cc1OC1CCCC1 (configuration not stated) | 17.6 | -10.0 | -0.3
CC(NC(=S)NC1CCC(C(C)(C)C)CC1)c1ccccc1 (configuration not stated) | 23.1* | -4.2 | 0.1
Cc1ccc(S(=O)c2ccc([N+](=O)[O-])c3nonc23)cc1 (configuration not stated) | 8.4 | 15.1* | -0.2
OCc1c(OCc2cccc(F)c2)ccc2ccccc12 | -5.7 | -0.5 | x
CC(=O)N1C[C@H]2CON(C)[C@H]2C[C@H]1c1ccc(-c2ccccc2)cc1 | 0.3 | -3.2 | 0.2
C[C@H]1CCCCO[C@@H](CN(C)Cc2ccncc2)[C@@H](C)CN([C@@H](C)CO)C(=O)c2cc(NC(=O)Nc3ccc4c(c3)OCO4)ccc2O1 | -1.7 | -0.8 | 0.1
Cc1nnsc1C(=O)N1CCN(c2ccc(F)cc2)CC1 | 2.1 | -1.4 | x
C[C@H](CO)N1C[C@H](C)[C@H](CN(C)S(=O)(=O)c2cn(C)cn2)Oc2ccc(NC(=O)CCCCCC(=O)Nc3ccccc3N)cc2C1=O | 9.3 | 0.8 | -2.9
CC(=O)NC[C@@H]1[C@@H](c2ccc(-c3ccccc3F)cc2)[C@H](CO)N1C(C)=O | -9.7 | -2.3 | -0.2
COc1ccc(S(=O)(=O)Nc2ccc3c(c2)CC(=O)N([C@H](C)CO)C[C@H](C)[C@H](CN(C)C(=O)NC2CCCCC2)O3)cc1 | 16.3 | 2.9 | 76.5*
COc1ccc(C(c2sc3ncnn3c2O)N2CCN(c3ccccc3F)CC2)cc1OC (configuration not stated) | -2.3 | 3.0 | -0.2
C[C@H](CO)N1C[C@H](C)[C@@H](CN(C)S(=O)(=O)c2cccs2)Oc2c(NS(=O)(=O)c3ccc(Cl)cc3)cccc2C1=O | -1.9 | 0.8 | -2.9
C[C@H]1CN([C@@H](C)CO)C(=O)Cc2cc(NC(=O)C3CC3)ccc2O[C@H]1CN(C)Cc1ccc(-c2ccccc2)cc1 | -14.3 | -1.0 | 0.5
CCC(=O)N1CCCCN2[C@@H](CO)[C@@H](c3ccc(-c4cccnc4)cc3)[C@@H]2C1 | 15.7 | 3.2 | -0.1
CCCNC(=O)N1[C@@H](CO)[C@H](c2ccccc2)[C@@H]1CNC(=O)c1cccc(F)c1 | 11.7 | -0.1 | 0.1
COc1cccc(CNC(=O)CCC2CCCN(C/C=C/c3ccccc3OC)C2)c1 (configuration not stated) | 8.0 | 0.0 | 0.0
C[C@@H]1CN([C@H](C)CO)C(=O)c2cc(NC(=O)Nc3ccc(F)cc3)ccc2O[C@@H](C)CCCCO[C@@H]1CN(C)Cc1ccc2c(c1)OCO2 | 23.2* | 6.5 | 0.3
COc1ccc2c3c(n(C)c2c1)[C@H](CO)N(C(=O)Nc1ccc(F)cc1)CC31CCN(S(=O)(=O)c2cccc(F)c2)CC1 | u | -3.4 | -0.5
CCc1ccc(N2CC(C(=O)OC)CC2=O)cc1 (configuration not stated) | -4.1 | x | -1.8
NC(=O)COC(=O)c1oc2ccccc2c1CSc1ccc(Cl)cc1 | 5.6 | -1.9 | x
COc1ccccc1NC(=O)N1CCN(c2cccc(C(F)(F)F)c2)CC1 | x | 18.3* | x
